Results taken from ChEMBL document CHEMBL3797202, “Novel Oxindole Sulfonamides and Sulfamides: EPZ031686, the First Orally Bioavailable Small Molecule SMYD3 Inhibitor” (ACS Med Chem Lett, 2016).

Columns and labels:
[1] = Oral bioavailability in CD1 mouse at 5 mg/kg measured up to 24 hrs by LC-MS/MS analysis; assay type: ADME, organism-based; details: in vivo
How it was run: (§1)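 Male CD-1 mice received a single bolus: 1 mg/kg i.v., or 5 or 50 mg/kg p.o. Values are mean ± SD, n = 3. […] Bioavailability was determined separately for each oral dose.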

[2] = molecular target: T1, Histone-lysine N-methyltransferase SMYD3 (Homo sapiens, UniProt Q9H7B4); assay: Non-competitive inhibition of full length N-terminal His-tagged SMYD3 (1 to 428 residues) (unknown origin) expressed in Escherichia coli using varying N-terminal GST-tagged MEKK2 substrate and fixed SAM levels preincubated for 30 mins followed by substrate addition by filter plate assay
T1 sequence (Q9H7B4 whole entry): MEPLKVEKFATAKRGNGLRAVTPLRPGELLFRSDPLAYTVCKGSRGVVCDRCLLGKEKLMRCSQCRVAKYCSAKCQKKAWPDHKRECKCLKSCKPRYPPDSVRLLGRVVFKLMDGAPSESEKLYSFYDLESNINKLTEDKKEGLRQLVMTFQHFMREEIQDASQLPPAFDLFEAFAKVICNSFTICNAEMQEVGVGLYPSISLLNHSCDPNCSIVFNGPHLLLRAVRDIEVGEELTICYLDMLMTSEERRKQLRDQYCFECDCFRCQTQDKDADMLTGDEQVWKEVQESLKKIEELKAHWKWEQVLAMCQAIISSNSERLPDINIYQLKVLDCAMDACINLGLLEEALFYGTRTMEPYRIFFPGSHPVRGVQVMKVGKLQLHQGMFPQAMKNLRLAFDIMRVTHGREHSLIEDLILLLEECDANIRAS

[3] = Efflux ratio of apparent permeability in human Caco2 cells at 10 uM incubated for 120 mins by LC-MS/MS analysis; assay type: ADME, cell-based; details: Caco-2
How it was run: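 Permeability in Caco-2 cells, measured apical-to-basolateral as P_app (×10⁻⁶ cm/s). An efflux ratio is reported as the index of active efflux. This is part of an in vitro ADME screen run before mouse PK studies.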

[4] = AUC (0 to infinity) in CD1 mouse at 5 mg/kg, administered through oral gavage measured up to 24 hrs by LC-MS/MS analysis; assay type: ADME, organism-based; parameters: dose 5 mg/kg, time infinity, route oral; details: in vivo; how it was run: as §1
[5] = Tmax in CD1 mouse at 5 mg/kg, administered through oral gavage by LC-MS/MS analysis; assay type: ADME, organism-based; details: in vivo; how it was run: as §1
[6] = AUC (0 to last) in CD1 mouse at 1 mg/kg, iv as bolus dose measured up to 24 hrs by LC-MS/MS analysis; assay type: ADME, organism-based; parameters: dose 1 mg/kg, time 0 - last, route intravenous; details: in vivo; how it was run: as §1
[7] = AUC (0 to infinity) in CD1 mouse at 1 mg/kg, iv as bolus dose measured up to 24 hrs by LC-MS/MS analysis; assay type: ADME, organism-based; parameters: dose 1 mg/kg, route intravenous, time infinity; details: in vivo; how it was run: as §1
[8] = Terminal half life in CD1 mouse at 5 mg/kg, administered through oral gavage by LC-MS/MS analysis; assay type: ADME, organism-based; details: in vivo, read-out: beta t1/2 (converted); how it was run: as §1
[9] = AUC (0 to last) in CD1 mouse at 5 mg/kg, administered through oral gavage measured up to 24 hrs by LC-MS/MS analysis; assay type: ADME, organism-based; parameters: dose 5 mg/kg, route oral, time 0 - last; details: in vivo; how it was run: as §1
[10] = Terminal half life in CD1 mouse at 50 mg/kg, administered through oral gavage by LC-MS/MS analysis; assay type: ADME, organism-based; details: in vivo, read-out: beta t1/2 (converted); how it was run: as §1
[11] = AUC (0 to infinity) in CD1 mouse at 50 mg/kg, administered through oral gavage measured up to 24 hrs by LC-MS/MS analysis; assay type: ADME, organism-based; parameters: dose 50 mg/kg, time infinity, route oral; details: in vivo; how it was run: as §1
[12] = Renal clearance in CD1 mouse at 1 mg/kg, iv as bolus dose measured up to 24 hrs by LC-MS/MS analysis; assay type: ADME, organism-based, Kidney; details: in vivo; how it was run: as §1

Structure (SMILES): O=C1Cc2cc(C(=O)N[C@H]3C[C@H]4CC[C@@H](C3)N4S(=O)(=O)CC3CCN(CCCC(F)(F)F)CC3)c(Cl)cc2N1
- bioavailability [1]: 48%
- Ki [2]: 1.1 nM
- efflux ratio at 2 h, 10 µM [3]: 41
- AUC(0-inf) [4]: 1480 ng·h/mL
- Tmax [5]: 0.89 h
- AUC(0-t) at 24 h [6]: 603 ng·h/mL
- AUC(0-inf) [7]: 616 ng·h/mL
- half-life [8]: 2.7 h
- AUC(0-t) at 24 h [9]: 1280 ng·h/mL
- half-life [10]: 2.2 h
- AUC(0-inf) [11]: 21200 ng·h/mL
- CL renal at 24 h [12]: 5.3 mL/min/kg
